Laboratory results published in ChEMBL document CHEMBL2177067 (J Med Chem, 2012).
≈ marks a conversion by molar mass, not a printed value.

How the values were obtained:
Replicative DNA helicase = biological target: T1, Replicative DNA helicase (Bacillus anthracis, UniProt A0A6L8Q2B7); assay: Inhibition of Bacillus anthracis Sterne 34F2 replicative DNA helicase-mediated ATP-dependent dissociation of Hel-5'FAM:Hel-3'BHQ by FRET assay; set-up: species or system Bacillus anthracis str. Sterne
T1 sequence (A0A6L8Q2B7 whole entry): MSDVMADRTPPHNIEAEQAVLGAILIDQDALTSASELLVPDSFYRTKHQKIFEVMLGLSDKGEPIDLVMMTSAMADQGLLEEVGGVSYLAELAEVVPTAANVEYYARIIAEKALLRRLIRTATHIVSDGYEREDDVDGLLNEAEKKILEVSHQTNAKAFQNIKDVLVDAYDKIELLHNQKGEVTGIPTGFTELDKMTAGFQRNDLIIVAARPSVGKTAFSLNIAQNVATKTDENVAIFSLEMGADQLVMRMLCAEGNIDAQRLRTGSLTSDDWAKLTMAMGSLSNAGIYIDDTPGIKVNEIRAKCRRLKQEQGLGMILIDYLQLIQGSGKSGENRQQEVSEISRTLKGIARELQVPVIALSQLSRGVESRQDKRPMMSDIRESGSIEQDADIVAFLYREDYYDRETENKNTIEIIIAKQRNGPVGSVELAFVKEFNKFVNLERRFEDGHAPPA
In short: (§1)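 Unwinding was read by FRET as helicase-driven, ATP-dependent dissociation of annealed Hel-5′FAM and Hel-3′BHQ oligonucleotides, one fluorescent and the other quencher-labelled. The replicative helicases were prepared as described earlier.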

[1] = Inhibition of Staphylococcus aureus ATCC 25923 replicative DnaB helicase-mediated ATP-dependent dissociation of Hel-5'FAM:Hel-3'BHQ by FRET assay; in short: as §1
[2] = Selectivity index, ratio of CC50 for human HeLa cells to MIC for Bacillus anthracis; type: functional
In short: (§2)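 Selectivity index is HeLa CC50 (MTS assay) divided by the bacterial MIC.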

Bacillus anthracis = assay: Antibacterial activity against Bacillus anthracis by broth microdilution method; type: functional
HeLa = assay: Cytotoxicity against human HeLa cells by MTS assay; type: cell-based
Staphylococcus aureus = assay: Antibacterial activity against Staphylococcus aureus ATCC 25923 by broth microdilution method; type: functional
[3] = Selectivity index, ratio of CC50 for human HeLa cells to MIC for Staphylococcus aureus ATCC 25923; type: functional; in short: as §2

SMILES	IC50 (Replicative DNA helicase) [µM]	IC50 [1] [µM]	Selectivity Index [2]	MIC (Bacillus anthracis) [µM]	CC50 (HeLa) [µM]	MIC (Staphylococcus aureus) [µM]	Selectivity Index [3]
CC(=O)NCCNC(=O)CCc1c(C)c2ccc(OCc3ccc(-c4ccccc4)cc3)c(C)c2oc1=O	> 100	> 100	–	–	–	–	–
Cc1c(CCC(=O)O)c(=O)oc2cc(OCc3nccc4ccccc34)ccc12	> 100	> 100	–	–	–	–	–
Cc1c(CCC(=O)O)c(=O)oc2c(C)c(OCc3nccc4ccccc34)ccc12	> 100	> 100	–	–	–	–	–
Cc1c(CCC(=O)O)c(=O)oc2c(C)c(OCc3ccc(-c4ccc(F)cc4)cc3)ccc12	5.1	3.7	>24	< 0.8	19.2	3 (≈ 1.34 µg/mL)	6.4
Cc1c(CCC(=O)O)c(=O)oc2c(C)c(OCc3ccccc3)ccc12	85	60	–	–	–	–	–
Cc1c(CCC(=O)O)c(=O)oc2c(C)c(OCc3ccc(-c4ccccc4C#N)cc3)ccc12	3.8	4.6	15.6	1.25 (≈ 0.567 µg/mL)	19.5	2.5 (≈ 1.13 µg/mL)	7.8
C=CCOc1ccc2c(C)c(CCC(=O)O)c(=O)oc2c1C	> 100	> 100	–	–	–	–	–
Cc1c(CCC(=O)O)c(=O)oc2cc(OCc3ccccc3-c3ccccc3)ccc12	19	12	1.6	5 (≈ 2.07 µg/mL)	7.8	12.5 (≈ 5.18 µg/mL)	0.6
C#CCOc1ccc2c(C)c(CCC(=O)O)c(=O)oc2c1C	> 100	> 100	–	–	–	–	–
Cc1c(CCC(=O)O)c(=O)oc2c(C)c(OCc3cccc4ccccc34)ccc12	–	–	0.09	65 (≈ 26.2 µg/mL)	–	> 100	<0.06
Cc1c(CCC(=O)O)c(=O)oc2cc(OCc3ccc4ccc(Cl)cc4n3)ccc12	> 100	70	–	–	–	–	–
Cc1c(CCC(=O)O)c(=O)oc2c(C)c(OCc3ccccc3-c3ccccc3)ccc12	10.2	9	1.8	2.5 (≈ 1.07 µg/mL)	4.4	10 (≈ 4.28 µg/mL)	0.4
Cc1c(CCC(=O)O)c(=O)oc2c(C)c(OCc3ccc4ccc(Cl)cc4n3)ccc12	56	50	–	–	–	–	–
Cc1c(CCC(=O)O)c(=O)oc2cc(OCc3cccc(-c4ccccc4)c3)ccc12	15	–	4	2.5 (≈ 1.04 µg/mL)	10.1	10 (≈ 4.14 µg/mL)	1
Cc1c(CCC(=O)O)c(=O)oc2cc(OCc3ccc(-c4ccccc4)cc3)ccc12	9.7	6	8.5	2.5 (≈ 1.04 µg/mL)	21.2	3.12 (≈ 1.3 µg/mL)	6.8
CNC(=O)CCc1c(C)c2ccc(OCc3ccc(-c4ccc(Cl)cc4)cc3)c(C)c2oc1=O	> 100	38	0.91	> 100	90.7	> 100	0.91
CCc1c(OCc2ccc(-c3ccccc3)cc2)ccc2c(C)c(CCC(=O)O)c(=O)oc12	2	–	34	1.25 (≈ 0.553 µg/mL)	42	5 (≈ 2.21 µg/mL)	8.4
Cc1c(CCC(=O)O)c(=O)oc2c(C)c(OCc3ccncc3)ccc12	> 100	> 100	–	–	–	–	–
Cc1c(CCC(=O)NCCN(C)C)c(=O)oc2c(C)c(OCc3ccc(-c4ccccc4)cc3)ccc12	1.8	1.7	0.44	2.5 (≈ 1.25 µg/mL)	1.1	5 (≈ 2.49 µg/mL)	0.22
Cc1c(CCC(=O)O)c(=O)oc2c(C)c(OCc3ccc(-c4ccc(F)cc4F)cc3)ccc12	9	4.9	–	> 100	–	> 100	–
Cc1c(CCC(=O)O)c(=O)oc2c(C)c(OCc3cccc(-c4ccccc4)c3)ccc12	7.5	6	9	0.625 (≈ 0.268 µg/mL)	5.6	20 (≈ 8.57 µg/mL)	0.3
